An excerpt weighted towards active compounds, which were near 1.8% of everything screened.
LEDGF integ inh – blocks HIV-1 LEDGF/p75-dependent DNA integration. AID 743269. inhibition, % at 3.7 µM. TR-FRET IN-LEDGF/p75 DNA integration, Eu/Cy5. hit rate 0.64% among 370,000;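 active = inhibition above the screen-wide mean plus 3 SD, cut at about 13% in these data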;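 note: signal is the Cy5 over europium emission ratio at 671 and 618 nm; 0% = plate median of compound wells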
MBD2 DNA inh – inhibitors of human MBD2 binding to methylated oligonucleotide | Q9UBB5 | TR-FRET | inhibition, % at 4.4 µM | hit rate 0.31% among 370,000 | AID 686964; in the data active = inhibition above about 13%
UHRF1 MBD2 ctr – blocks human UHRF1 binding to methylated DNA; UHRF1 binding to methylated oligo, TR-FRET; Q96T88; hit rate 0.75% among 370,000; inhibition, % at 4.4 µM; in the data active = inhibition above about 21%;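 note: UHRF1 SRA domain binding a hemimethylated CpG hairpin DNA probe; 0% = median of test compound wells and 100% = reference inhibitor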
Target sequence (Q96T88 whole entry, looked up, the tested form may be a part): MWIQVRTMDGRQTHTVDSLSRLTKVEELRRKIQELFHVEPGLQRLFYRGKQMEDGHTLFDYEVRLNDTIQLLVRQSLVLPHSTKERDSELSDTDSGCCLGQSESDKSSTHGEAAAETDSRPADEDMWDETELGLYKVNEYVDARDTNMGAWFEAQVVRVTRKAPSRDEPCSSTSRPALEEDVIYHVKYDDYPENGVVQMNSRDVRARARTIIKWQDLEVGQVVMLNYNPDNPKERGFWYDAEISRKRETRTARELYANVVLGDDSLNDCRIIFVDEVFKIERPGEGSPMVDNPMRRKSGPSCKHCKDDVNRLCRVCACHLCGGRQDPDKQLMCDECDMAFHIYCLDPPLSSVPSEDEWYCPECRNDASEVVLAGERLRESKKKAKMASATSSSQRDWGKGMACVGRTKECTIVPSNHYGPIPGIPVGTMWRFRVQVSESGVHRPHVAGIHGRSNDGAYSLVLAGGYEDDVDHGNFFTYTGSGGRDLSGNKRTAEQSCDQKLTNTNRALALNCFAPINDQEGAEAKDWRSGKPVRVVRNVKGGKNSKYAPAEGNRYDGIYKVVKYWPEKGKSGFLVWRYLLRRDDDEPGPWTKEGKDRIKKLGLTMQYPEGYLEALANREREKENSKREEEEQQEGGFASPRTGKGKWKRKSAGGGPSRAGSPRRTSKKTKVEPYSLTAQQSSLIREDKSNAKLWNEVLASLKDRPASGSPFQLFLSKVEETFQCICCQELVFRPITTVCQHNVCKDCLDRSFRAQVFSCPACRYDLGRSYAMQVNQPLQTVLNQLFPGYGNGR
TDP2 absorb – blocks human TDP2 phosphodiesterase activity; O95551; hit rate 0.34% among 370,000; recombinant TDP2, T5PNP hydrolysis, p-nitrophenol absorbance 415 nm; inhibition, % at 12.8 µM; AID 720702;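 active = inhibition above the mean of all tested compounds plus 3 SD, set per campaign, cut at about 25% in these data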;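 note: 0% = DMSO with enzyme and 100% = buffer with substrate but no TDP2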
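test system = human TDP2 enzyme | input = TDP2 enzyme at 120 nM final | medium = 50 mM Tris-HCl pH 7.5 with Mg2+, KCl, DTT, BSA | also added = T5PNP substrate, 5 mM | times = 2 h at 37 °C | technique = epi absorbance | benchmarks = high control without enzyme, low control DMSO plus TDP2 | replication = each compound tested once, singlicate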
HCV core dimer – HCV core protein dimerization inhibition; inhibition, % at 5 µM; hit rate 0.33% among 300,000; TR-FRET GST/Flag-core106 dimerization, 1536-well;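 active = inhibition above the mean of all tested compounds plus 3 SD, set per screening campaign, cut at about 45% in these data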
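Material: GST/Flag-tagged HCV core106 proteins. Incubation: 4 h, 22.5 °C incubation. Read-out basis: inhibition (%) from 671 over 617 nm ratio. Measured by: TR-FRET, excitation 340 nm, emission 617 and 671 nm.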
IN multimer up – activates HIV-1 integrase multimerization in LEDGF counter-screen | shares compounds with LEDGF integ inh | TR-FRET HIV-1 integrase multimerization, biochemical | activation, % at 7.7 µM | hit rate 17% among 2,000 | AID 1053131; in the data active = activation above about 8.9%
TR-FRET interf – counter-screen for LEDGF/p75 integration inhibitors: TR-FRET optical interference | shares compounds with LEDGF integ inh | TR-FRET optical interference counterscreen, HIV-1 IN multimerization | inhibition, % at 7.7 µM | 2,000 tested, under 10 active;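 active = inhibition above the mean over all tested compounds plus 3 SD, which no compound reached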;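 note: 0% = integrase with antibodies and DMSO and 100% = antibodies without integrase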
LEDGF integ conf – confirmation of HIV-1 LEDGF/p75-dependent integration inhibitors; shares compounds with LEDGF integ inh; inhibition, % at 3.7 µM; TR-FRET LEDGF/p75-dependent HIV-1 integration, biochemical; hit rate 36% among 2,000; in the data active = inhibition above about 14%
Numbers without * were called inactive; x = no result shown.

SMILES	LEDGF integ inh	MBD2 DNA inh	UHRF1 MBD2 ctr	TDP2 absorb	HCV core dimer	IN multimer up	TR-FRET interf	LEDGF integ conf
CC1(C(O)(C#CC[N+]2(C)CCCCC2)c2ccccc2)CCCC1 (configuration not stated)	-1.4	5.3	3.9	2.4	-1.3	x	x	x
CCCCOCCCNC(=O)C[C@H]1C(=O)N(Cc2ccc(OC)cc2)C2=CCCC[C@@]21C(=O)OCC	-1.2	-0.8	-0.3	-1.3	x	x	x	x
COc1ccc(-c2cc(C(=O)Nc3cccc(O)c3)no2)cc1	38.2*	-4.1	0.8	-0.6	5.2	1.1	-3.9	-7.3
CC(C)C[C@H]1COc2cc(Br)ccc2S(=O)(=O)N1Cc1cn(Cc2ccc(F)cc2)nn1	0.0	-5.8	-4.1	-13.7	x	x	x	x
CN(Cc1ccccc1)C(=O)OCc1cn(Cc2ccccc2)nn1	4.8	-2.7	-0.7	7.5	x	x	x	x
COc1cccc(=O)c2c(C)n(C)c(C)c12	35.6*	1.4	21.9*	15.8	1.3	6.0	-21.2	-0.1
Cc1cc(NS(=O)(=O)c2ccc(NC(=O)CSc3nnc(-c4ccncc4)n3Cc3ccco3)cc2)nc(C)n1	36.0*	6.0	7.1	-1.7	x	1.0	-5.3	-9.5
CCOC(=O)C1=C(O)/C(=C/c2ccc(CNC(=O)C(=O)Nc3ccc(C)cc3)o2)N=C1C	35.1*	0.0	7.7	-15.5	40.1	0.5	-2.6	10.5
O=C(NC1CCCC1)C(c1cccnc1)N(Cc1ccc(F)cc1)C(=O)c1csnn1 (configuration not stated)	20.6*	1.1	-0.3	20.9	0.0	0.4	-2.1	-5.8
Cn1cc(C(=O)N/N=C/C2=C(N3CCOCC3)C(=C/c3ccc([N+](=O)[O-])cc3)/CC2)ccc1=O	87.7*	5.0	-2.9	-0.3	16.0	-0.8	4.2	-2.1
CCCCNC(=O)NS(=O)(=O)c1ccc(NC(=O)CSc2nnc(-c3cccs3)n2-c2ccc(OC)cc2)cc1	2.6	-1.2	0.0	2.0	x	x	x	x
COC(=O)C[C@H]1CC[C@@H]2[C@H](COc3ccc(NC(=O)C(C)C)cc3C(=O)N2C)O1	-1.9	1.8	7.5	-7.7	x	x	x	x
CCCCNC(=O)C[C@H]1C[C@@]2(C(=O)OC)C(=C[C@H](C3CCCC3)O[C@@H]2C)N(CCc2ccc(OC)c(OC)c2)C1=O	2.2	3.7	-1.5	-10.1	x	x	x	x
CCOc1cccc(=O)c2c(C)n(C)c(C)c12	13.9*	-3.4	4.4	10.4	11.4	3.5	-12.7	0.0
Cn1ccnc1SCC(=O)c1cc2ccccc2o1	24.6*	-4.0	-3.7	10.3	38.2	7.1	-25.3	7.2
COc1ccccc1CCn1cnc(-c2ccc(Br)cc2)c1CC(C)C	0.8	-5.8	-2.9	2.3	x	x	x	x
CC(=O)NC(c1ccco1)c1cc(Cl)c2ccc(Cl)nc2c1O (configuration not stated)	43.6*	-4.4	-6.2	4.5	x	1.1	-5.6	5.5
Cc1ccc(N2C(=O)N(CC(=O)Nc3cccc(C)c3C)C(=O)C2C)cc1 (configuration not stated)	14.9*	-2.8	-1.0	0.6	0.0	0.2	-0.8	-5.7
COC(=O)[C@]12C[C@H](CC(=O)NCCCN3CCCC3=O)C(=O)N(Cc3ccccc3)C1=C[C@H](COCc1ccccc1)O[C@@H]2C	2.7	1.4	1.2	-4.1	x	x	x	x
Cc1cc(C(=O)COc2cccc([N+](=O)[O-])c2)c(C)n1C1CC1	-0.8	2.2	0.5	5.4	x	x	x	x
Cc1ccc(Cc2c(-c3ccc(C#N)cc3)nc3ccc(C)cn23)cc1	-2.0	9.4	19.6	-1.2	x	x	x	x
CCN(Cc1cn(Cc2ccc(C)cc2)nn1)S(=O)(=O)c1ccccc1Br	0.5	-2.1	1.2	4.7	x	x	x	x
Cc1ccc(S(=O)(=O)N2[C@H](CC(=O)c3cccc4ccccc34)OC[C@@H]2C)cc1	13.7*	7.0	8.0	-4.4	x	-0.2	0.8	-4.2
C=CCCC[C@H]1OC(=O)[C@H](C)NC(=O)[C@H](C(C)C)NC(=O)[C@@H]2CCCN2C(=O)[C@H](Cc2ccccc2)OC(=O)[C@@H](C(C)C)N(C)C(=O)[C@H](C(C)C)NC(=O)C1(C)C	16.2*	10.7	18.2	-5.5	x	0.2	-1.2	-8.0
Cc1cc(C(=O)COC(=O)c2ccc(F)cc2)c(C)n1C	-2.6	2.3	-1.6	-3.3	x	x	x	x
SMILES	LEDGF integ inh	MBD2 DNA inh	UHRF1 MBD2 ctr	TDP2 absorb	HCV core dimer	IN multimer up	TR-FRET interf	LEDGF integ conf
Oc1c(CN2CCOCC2)cc(CN2CCOCC2)c(O)c1CN1CCOCC1	19.6*	-2.1	-4.6	-1.6	x	1.7	-8.4	-2.0
N#C/C(=C\c1ccc([N+](=O)[O-])o1)C(=O)Nc1ccc(F)cc1	21.0*	-0.8	1.2	11.6	35.1	0.9	-3.4	11.9
COc1cccc(CNC(=O)c2ccc(CS(=O)(=O)Cc3ccc(C)cc3)o2)c1	1.4	-0.5	-3.0	0.8	0.6	x	x	x
O=C(CCCCCN1C(=O)c2ccccc2C1=O)NC1CCCC1	65.6*	0.7	-0.8	-5.3	3.5	0.5	-2.3	-2.8
CN(C)C(=O)NCCCC#Cc1ccccc1	-0.5	-6.0	-0.2	-10.1	x	x	x	x
COc1ccc(C(=O)CSc2nnc(-c3n[nH]c4c3CCC4)n2N)cc1OC	-0.5	1.4	-4.1	4.2	x	x	x	x
O=C(CSc1nnc(-c2ccc(Cl)cc2)n1Cc1ccco1)Nc1ccc(S(=O)(=O)Nc2nccs2)cc1	19.1*	-2.0	1.7	-2.2	x	5.8	-20.8	5.2
COc1ccccc1NC(=O)/C(C#N)=C/C=C/c1ccco1	25.0*	6.1	6.3	-0.3	1.4	0.9	-4.7	3.9
CCOc1ccc(Br)cc1/C(C)=N\NC1=NCCN1	-1.3	0.5	-2.8	1.0	-5.5	x	x	x
O=C(Cc1ccccc1)NN1C(=O)C2C3C=CC([C@@H]2C1=O)C31CC1 (some centres not stated)	-1.1	-4.7	-1.1	9.6	-14.9	x	x	x
CCCCCCCCN1C(=O)[C@@H](CC(=O)N2CCN(C(=O)OCC)CC2)C[C@@]2(C(=O)OC)C1=C[C@H](COCc1ccccc1)O[C@@H]2C	-1.6	-2.1	0.0	0.7	x	x	x	x
CC(C)N1CCCCC(NC(=O)c2ccc(F)cc2)C1=O (configuration not stated)	1.8	4.6	-1.2	-1.2	x	x	x	x
Cn1ncc([N+](=O)[O-])c1C(=O)Nc1ccc(-c2nc3ccccc3o2)cc1	34.6*	-5.8	-3.2	-1.3	-3.6	-0.1	0.3	-7.8
CCN1CCCC1CNC(=O)Cn1nc(C)n2c(cc3cc(F)ccc32)c1=O (configuration not stated)	19.0*	10.8	15.7	7.6	0.7	2.6	-9.2	-2.4

Compound activity (PubChem BioAssay)
